Published values gathered from unrelated publications.
Lines come from different studies, so protocols differ.
Target: Adenosine receptor A1 (ADORA1, Homo sapiens, UniProt P30542)
Sequence (P30542 1-326, as in one of the studies): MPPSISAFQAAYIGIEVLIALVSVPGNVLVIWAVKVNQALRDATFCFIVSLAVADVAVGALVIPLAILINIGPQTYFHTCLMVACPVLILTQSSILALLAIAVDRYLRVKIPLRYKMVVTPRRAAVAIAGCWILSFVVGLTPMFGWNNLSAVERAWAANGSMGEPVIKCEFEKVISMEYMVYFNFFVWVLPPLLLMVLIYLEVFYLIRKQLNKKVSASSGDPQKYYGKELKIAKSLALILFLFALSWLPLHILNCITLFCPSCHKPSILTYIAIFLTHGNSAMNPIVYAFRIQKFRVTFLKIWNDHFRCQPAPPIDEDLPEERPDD

`COc1ccc(SC[C@@]23C[C@@H]2[C@@H](n2cnc4c(NC(C5CCCC5)C5CCCC5)nc(Cl)nc42)[C@H](O)[C@@H]3O)cc1OC` gave an inhibition of 39% (ligand displacement; radioligand; 10 µM).
With `C[C@H](C(=O)N[C@H]1COc2ccccc2[C@@H]1S(C)(=O)=O)c1ccc(F)cc1` the inhibition was 1% (cell-free assay; 10 µM).
For `COCc1c(-c2cc3cc(C)cc(OC)c3s2)c2c(N)ncnn2c1CN1CCNC(=O)C1`, the inhibition was 16% (ligand displacement; radioligand; 10 µM).
`c1ccc(C(NCCNC(c2ccccc2)c2ccccc2)c2ccccc2)cc1` has an inhibition of 30% (cell-free assay; 10 µM).
With `CCN(CC)CCCC[C@H](NC(=O)[C@H](CC(C)C)NC(=O)[C@H](C)NC(=O)[C@H](Cc1ccccc1)NC(=O)c1ccc(C(C)(C)C)cc1)C(=O)N[C@@H](CO)C(=O)OC` the inhibition was 4% (ligand displacement; radioligand; 10 µM).
`CCSC[C@@]12C[C@@H]1[C@@H](n1cnc3c(NC(C4CCCC4)C4CCCC4)nc(Cl)nc31)[C@H](O)[C@@H]2O` has an inhibition of 54% (ligand displacement; radioligand; 10 µM).
`CN(CCN1CCC(OC(=O)Nc2ccccc2-c2ccccc2)CC1)C(=O)c1ccc(CN2CCC(C(N)=O)CC2)cc1` has an inhibition of 0% (ligand displacement; radioligand; 1 µM).
For `O=C(Nc1cccnn1)N1CCN([C@@H]2CCOc3cc(C(F)(F)F)ccc32)CC1`, the inhibition was 17% (cell-free assay; 20 µM).
`CC(C)N1CCC[C@H]1CNC(=O)c1cn(C2CCCC2)c(=O)c2c1c1ccccc1n2C` gave an inhibition of -1% (ligand displacement; radioligand; 10 µM).
For `CSC[C@@]12C[C@@H]1[C@@H](n1cnc3c(NC(C4CCCC4)C4CCCC4)nc(SC)nc31)[C@H](O)[C@@H]2O`, the inhibition was 15% (ligand displacement; radioligand; 10 µM).
For `COc1ccc(S(=O)(=O)N2CCCCC2)cc1C`, the inhibition was under 30% (ligand displacement; radioligand; 10 µM).
